Experimental findings from ChEMBL document CHEMBL5696442, “Discovery of type II inhibitors of TGFβ-activated kinase 1 (TAK1) and mitogen-activated protein kinase kinase kinase kinase 2 (MAP4K2)” (J Med Chem, 2015) are described below.

Each structure is given as a SMILES string.

The target in assay [1] is Serine/threonine-protein kinase B-raf (Homo sapiens, UniProt P15056). As to the kind of experiment: Inhibition of BRAF Lys2 labeling site in human A-375 cells at 5 uM by KiNativ Profiling analysis relative to control. It is filed as cell-based. The gist of the method: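 Live A375 melanoma cells were treated with compound at 5 or 0.5 μM, then lysed. The lysates were labeled with a lysine-reactive ATP or ADP-biotin probe. Kinase protection from probe labeling was measured by KiNativ.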
Chain of Serine/threonine-protein kinase B-raf (P15056 whole entry): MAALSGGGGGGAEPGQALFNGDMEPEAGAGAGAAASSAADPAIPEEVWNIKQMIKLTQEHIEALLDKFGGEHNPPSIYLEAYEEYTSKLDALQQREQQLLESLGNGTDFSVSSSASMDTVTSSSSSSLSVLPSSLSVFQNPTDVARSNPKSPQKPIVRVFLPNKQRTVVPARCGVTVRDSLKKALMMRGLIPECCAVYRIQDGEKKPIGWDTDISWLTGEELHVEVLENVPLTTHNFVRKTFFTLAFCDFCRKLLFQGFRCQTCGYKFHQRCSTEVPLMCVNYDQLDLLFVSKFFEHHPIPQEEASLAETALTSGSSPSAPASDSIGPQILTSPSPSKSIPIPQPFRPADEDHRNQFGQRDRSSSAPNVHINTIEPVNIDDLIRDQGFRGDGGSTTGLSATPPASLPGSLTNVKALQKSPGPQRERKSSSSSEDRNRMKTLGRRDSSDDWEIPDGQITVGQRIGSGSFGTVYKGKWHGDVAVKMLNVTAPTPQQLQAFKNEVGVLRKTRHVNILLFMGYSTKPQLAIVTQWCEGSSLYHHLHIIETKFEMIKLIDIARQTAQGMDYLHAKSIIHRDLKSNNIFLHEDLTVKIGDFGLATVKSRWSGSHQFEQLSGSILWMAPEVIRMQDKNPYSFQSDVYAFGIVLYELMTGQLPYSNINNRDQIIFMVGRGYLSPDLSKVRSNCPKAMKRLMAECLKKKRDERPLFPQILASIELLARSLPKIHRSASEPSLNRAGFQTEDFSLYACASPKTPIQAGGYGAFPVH

For assay [2], the target named is Proto-oncogene tyrosine-protein kinase Src (Homo sapiens, UniProt P12931). The assay can be described thus: Inhibition of SRC ACT labeling site in human A-375 cells at 0.5 uM by KiNativ Profiling analysis relative to control. It counts as cell-based.
Chain of Proto-oncogene tyrosine-protein kinase Src (P12931 2-536 limits assumed): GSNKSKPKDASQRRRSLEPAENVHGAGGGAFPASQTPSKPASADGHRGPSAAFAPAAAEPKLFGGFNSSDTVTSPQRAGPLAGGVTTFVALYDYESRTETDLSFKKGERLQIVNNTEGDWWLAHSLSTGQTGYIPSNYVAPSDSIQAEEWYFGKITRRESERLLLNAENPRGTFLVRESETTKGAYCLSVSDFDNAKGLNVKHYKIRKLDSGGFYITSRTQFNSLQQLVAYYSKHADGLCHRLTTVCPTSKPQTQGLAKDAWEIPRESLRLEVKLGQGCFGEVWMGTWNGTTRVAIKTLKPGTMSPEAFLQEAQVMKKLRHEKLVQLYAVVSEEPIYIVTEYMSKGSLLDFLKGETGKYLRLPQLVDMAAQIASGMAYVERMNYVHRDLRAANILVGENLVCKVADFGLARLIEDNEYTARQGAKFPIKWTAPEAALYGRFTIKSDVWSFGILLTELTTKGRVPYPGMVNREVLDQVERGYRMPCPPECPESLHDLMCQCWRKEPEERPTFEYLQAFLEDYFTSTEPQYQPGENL
The target of assay [3] is Tyrosine-protein kinase ABL1 (Homo sapiens, UniProt P00519). As to the kind of experiment: Inhibition of ABL (unknown origin) ACT labeling site by KiNativ Profiling analysis.
Chain of Tyrosine-protein kinase ABL1 (P00519 whole entry, the tested form may be a part): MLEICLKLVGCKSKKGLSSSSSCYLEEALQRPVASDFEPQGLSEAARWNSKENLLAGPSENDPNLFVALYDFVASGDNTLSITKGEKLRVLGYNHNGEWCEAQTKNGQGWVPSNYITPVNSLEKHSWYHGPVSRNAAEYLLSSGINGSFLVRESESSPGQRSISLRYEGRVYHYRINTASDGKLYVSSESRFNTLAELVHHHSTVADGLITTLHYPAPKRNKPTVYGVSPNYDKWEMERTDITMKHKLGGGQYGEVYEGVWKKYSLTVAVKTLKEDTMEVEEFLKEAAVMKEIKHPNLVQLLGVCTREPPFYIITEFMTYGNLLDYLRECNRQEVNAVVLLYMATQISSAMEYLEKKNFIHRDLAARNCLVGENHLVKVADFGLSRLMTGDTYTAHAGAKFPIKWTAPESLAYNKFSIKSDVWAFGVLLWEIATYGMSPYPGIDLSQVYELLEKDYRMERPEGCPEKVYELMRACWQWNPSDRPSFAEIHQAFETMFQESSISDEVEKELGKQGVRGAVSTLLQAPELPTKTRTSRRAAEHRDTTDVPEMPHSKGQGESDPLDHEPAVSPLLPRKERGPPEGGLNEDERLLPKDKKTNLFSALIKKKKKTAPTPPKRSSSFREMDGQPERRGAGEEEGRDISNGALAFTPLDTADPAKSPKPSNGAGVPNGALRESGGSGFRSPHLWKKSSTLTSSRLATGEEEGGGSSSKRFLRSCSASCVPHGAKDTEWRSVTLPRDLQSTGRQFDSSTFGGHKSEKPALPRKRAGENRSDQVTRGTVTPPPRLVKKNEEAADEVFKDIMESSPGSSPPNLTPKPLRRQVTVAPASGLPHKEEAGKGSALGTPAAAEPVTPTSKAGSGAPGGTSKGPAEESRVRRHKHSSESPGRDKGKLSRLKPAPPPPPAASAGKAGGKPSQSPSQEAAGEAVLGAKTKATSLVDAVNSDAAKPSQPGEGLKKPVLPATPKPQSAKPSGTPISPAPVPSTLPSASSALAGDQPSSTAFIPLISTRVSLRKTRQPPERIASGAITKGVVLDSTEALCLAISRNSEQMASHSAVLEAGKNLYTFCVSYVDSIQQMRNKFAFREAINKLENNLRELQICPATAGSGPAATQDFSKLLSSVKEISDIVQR
Assay [4] has as its target eIF-2-alpha kinase GCN2 (Homo sapiens) (UniProt Q9P2K8). As to the kind of experiment: Inhibition of GCN2 domain2 Lys1 labeling site in human A-375 cells at 5 uM by KiNativ Profiling analysis relative to control. It is filed as cell-based.
Assay [5] deals with T1, Scaffold protein ILK (Homo sapiens) (UniProt Q13418).
T1 sequence (whole entry): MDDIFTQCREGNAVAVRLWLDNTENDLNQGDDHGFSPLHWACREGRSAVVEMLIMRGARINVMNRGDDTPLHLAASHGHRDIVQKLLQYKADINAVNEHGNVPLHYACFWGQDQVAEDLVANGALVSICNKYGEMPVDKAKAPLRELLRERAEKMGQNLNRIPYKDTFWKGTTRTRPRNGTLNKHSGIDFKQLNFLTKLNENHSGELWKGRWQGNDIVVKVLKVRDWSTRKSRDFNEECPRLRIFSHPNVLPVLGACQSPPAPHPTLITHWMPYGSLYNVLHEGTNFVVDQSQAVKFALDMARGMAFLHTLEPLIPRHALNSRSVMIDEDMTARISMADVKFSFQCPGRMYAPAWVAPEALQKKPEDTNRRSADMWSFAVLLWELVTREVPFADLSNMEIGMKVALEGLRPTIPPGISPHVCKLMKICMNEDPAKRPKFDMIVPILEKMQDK
The assay can be described thus: Inhibition of ILK Lys1 labeling site in human A-375 cells at 5 uM by KiNativ Profiling analysis relative to control. It is filed as cell-based.

Assay [6] deals with Serine/threonine-protein kinase 26 (Homo sapiens) (UniProt Q9P289). The assay can be described thus: Inhibition of MST4 ACT labeling site in human A-375 cells at 5 uM by KiNativ Profiling analysis relative to control. It counts as cell-based.
Chain of Serine/threonine-protein kinase 26 (Homo sapiens) (Q9P289 2-416 limits assumed): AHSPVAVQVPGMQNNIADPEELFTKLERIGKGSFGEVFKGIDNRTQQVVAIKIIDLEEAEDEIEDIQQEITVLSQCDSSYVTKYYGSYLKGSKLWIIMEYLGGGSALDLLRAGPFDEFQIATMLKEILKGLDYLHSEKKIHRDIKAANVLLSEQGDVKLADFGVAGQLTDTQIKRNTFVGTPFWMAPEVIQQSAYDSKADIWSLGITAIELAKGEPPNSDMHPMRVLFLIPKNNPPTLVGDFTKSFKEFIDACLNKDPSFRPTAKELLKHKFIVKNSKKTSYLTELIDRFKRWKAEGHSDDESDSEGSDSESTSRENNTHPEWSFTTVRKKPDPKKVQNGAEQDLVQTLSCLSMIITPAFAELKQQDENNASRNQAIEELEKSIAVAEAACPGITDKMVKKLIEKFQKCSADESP
For assay [7] the target is unchanged. The assay can be described thus: Inhibition of MST4 Lys2 labeling site in human A-375 cells at 5 uM by KiNativ Profiling analysis relative to control. It counts as cell-based.
The target of assay [8] is T2, Serine/threonine-protein kinase 3 (Homo sapiens) (UniProt Q13188).
T2 sequence (whole entry): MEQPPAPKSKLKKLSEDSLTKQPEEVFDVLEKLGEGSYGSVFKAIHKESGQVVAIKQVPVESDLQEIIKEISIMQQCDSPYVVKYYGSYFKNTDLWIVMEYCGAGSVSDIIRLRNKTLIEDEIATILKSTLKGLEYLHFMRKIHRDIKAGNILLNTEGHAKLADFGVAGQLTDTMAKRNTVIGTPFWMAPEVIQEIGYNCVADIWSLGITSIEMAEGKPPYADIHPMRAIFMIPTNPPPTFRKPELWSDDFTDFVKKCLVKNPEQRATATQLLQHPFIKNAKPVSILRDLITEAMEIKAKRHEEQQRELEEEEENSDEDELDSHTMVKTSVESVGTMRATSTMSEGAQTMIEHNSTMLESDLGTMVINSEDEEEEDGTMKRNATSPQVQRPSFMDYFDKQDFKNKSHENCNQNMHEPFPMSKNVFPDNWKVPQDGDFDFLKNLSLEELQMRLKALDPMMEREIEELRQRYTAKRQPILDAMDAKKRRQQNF
The assay can be described thus: Inhibition of MST2 Lys2 labeling site harbouring DIKAGNILLNTEGHAK in human A-375 cells at 0.5 uM by KiNativ Profiling analysis relative to control. It is filed as cell-based.

The target of assay [9] is T3, Serine/threonine-protein kinase ULK3 (Homo sapiens) (UniProt Q6PHR2).
T3 sequence (whole entry): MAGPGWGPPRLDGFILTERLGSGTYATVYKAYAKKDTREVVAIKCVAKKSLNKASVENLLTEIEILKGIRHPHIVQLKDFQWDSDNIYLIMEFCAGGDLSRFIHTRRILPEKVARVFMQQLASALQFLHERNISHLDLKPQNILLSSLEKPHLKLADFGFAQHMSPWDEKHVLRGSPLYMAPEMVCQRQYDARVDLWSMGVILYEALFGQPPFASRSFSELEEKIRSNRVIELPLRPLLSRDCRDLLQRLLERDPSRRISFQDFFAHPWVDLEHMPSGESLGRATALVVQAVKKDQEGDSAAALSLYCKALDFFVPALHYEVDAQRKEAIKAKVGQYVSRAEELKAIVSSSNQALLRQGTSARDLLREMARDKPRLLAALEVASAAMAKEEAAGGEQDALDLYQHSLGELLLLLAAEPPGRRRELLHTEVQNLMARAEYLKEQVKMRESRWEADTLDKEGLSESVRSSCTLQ
The assay can be described thus: Inhibition of ULK3 Lys2 labeling site in human A-375 cells at 0.5 uM by KiNativ Profiling analysis relative to control. It is filed as cell-based.

Assay [10] concerns the target Serine/threonine-protein kinase WNK2 (Homo sapiens) (UniProt Q9Y3S1). The assay can be described thus: Inhibition of Wnk2 ACT labeling site in human A-375 cells at 0.5 uM by KiNativ Profiling analysis relative to control. It is filed as cell-based.
The target in assay [11] is Serine/threonine-protein kinase 38-like (Homo sapiens) (UniProt Q9Y2H1). As to the kind of experiment: Inhibition of NDR2 Lys1 labeling site harbouring DTGHIYAMKILR in human A-375 cells at 0.05 uM by KiNativ Profiling analysis relative to control. It counts as cell-based.
Chain of Serine/threonine-protein kinase 38-like (Homo sapiens) (Q9Y2H1 2-464 limits assumed): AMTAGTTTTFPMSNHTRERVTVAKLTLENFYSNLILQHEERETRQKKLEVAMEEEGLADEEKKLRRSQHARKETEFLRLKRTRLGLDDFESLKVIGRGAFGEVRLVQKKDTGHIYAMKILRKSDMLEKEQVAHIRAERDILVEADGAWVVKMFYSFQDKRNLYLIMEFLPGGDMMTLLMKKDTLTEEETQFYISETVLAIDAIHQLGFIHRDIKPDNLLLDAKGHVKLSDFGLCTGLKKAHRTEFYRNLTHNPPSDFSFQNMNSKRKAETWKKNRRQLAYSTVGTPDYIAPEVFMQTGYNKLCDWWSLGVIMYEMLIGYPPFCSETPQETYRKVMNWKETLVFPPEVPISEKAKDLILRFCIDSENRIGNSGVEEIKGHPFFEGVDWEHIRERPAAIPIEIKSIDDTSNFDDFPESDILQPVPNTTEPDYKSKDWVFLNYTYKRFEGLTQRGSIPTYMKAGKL
For assay [12], the target named is Serine/threonine-protein kinase WNK4 (Homo sapiens) (UniProt Q96J92). The assay can be described thus: Inhibition of Wnk4 ACT labeling site in human A-375 cells at 0.05 uM by KiNativ Profiling analysis relative to control. It counts as cell-based.
In assay [13] the target is T4, Mitogen-activated protein kinase 13 (Homo sapiens) (UniProt O15264).
T4 sequence (whole entry): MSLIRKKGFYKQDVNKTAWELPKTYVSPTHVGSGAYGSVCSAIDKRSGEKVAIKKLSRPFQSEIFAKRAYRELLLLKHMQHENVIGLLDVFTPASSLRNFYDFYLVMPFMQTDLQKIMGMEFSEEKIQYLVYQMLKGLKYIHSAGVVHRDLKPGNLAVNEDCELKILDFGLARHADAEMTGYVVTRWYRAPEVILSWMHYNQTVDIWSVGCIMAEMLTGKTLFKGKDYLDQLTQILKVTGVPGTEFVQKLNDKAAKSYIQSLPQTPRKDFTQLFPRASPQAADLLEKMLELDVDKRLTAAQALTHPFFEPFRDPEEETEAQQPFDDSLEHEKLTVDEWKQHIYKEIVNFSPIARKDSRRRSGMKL
As to the kind of experiment: Inhibition of p38delta Lys2 labeling site in human Huh-7 cell lysate at 1 uM by KiNativ Profiling analysis relative to control. It is filed as subcellular.

Chain of eIF-2-alpha kinase GCN2 (Homo sapiens) (Q9P2K8 whole entry, the tested form may be a part): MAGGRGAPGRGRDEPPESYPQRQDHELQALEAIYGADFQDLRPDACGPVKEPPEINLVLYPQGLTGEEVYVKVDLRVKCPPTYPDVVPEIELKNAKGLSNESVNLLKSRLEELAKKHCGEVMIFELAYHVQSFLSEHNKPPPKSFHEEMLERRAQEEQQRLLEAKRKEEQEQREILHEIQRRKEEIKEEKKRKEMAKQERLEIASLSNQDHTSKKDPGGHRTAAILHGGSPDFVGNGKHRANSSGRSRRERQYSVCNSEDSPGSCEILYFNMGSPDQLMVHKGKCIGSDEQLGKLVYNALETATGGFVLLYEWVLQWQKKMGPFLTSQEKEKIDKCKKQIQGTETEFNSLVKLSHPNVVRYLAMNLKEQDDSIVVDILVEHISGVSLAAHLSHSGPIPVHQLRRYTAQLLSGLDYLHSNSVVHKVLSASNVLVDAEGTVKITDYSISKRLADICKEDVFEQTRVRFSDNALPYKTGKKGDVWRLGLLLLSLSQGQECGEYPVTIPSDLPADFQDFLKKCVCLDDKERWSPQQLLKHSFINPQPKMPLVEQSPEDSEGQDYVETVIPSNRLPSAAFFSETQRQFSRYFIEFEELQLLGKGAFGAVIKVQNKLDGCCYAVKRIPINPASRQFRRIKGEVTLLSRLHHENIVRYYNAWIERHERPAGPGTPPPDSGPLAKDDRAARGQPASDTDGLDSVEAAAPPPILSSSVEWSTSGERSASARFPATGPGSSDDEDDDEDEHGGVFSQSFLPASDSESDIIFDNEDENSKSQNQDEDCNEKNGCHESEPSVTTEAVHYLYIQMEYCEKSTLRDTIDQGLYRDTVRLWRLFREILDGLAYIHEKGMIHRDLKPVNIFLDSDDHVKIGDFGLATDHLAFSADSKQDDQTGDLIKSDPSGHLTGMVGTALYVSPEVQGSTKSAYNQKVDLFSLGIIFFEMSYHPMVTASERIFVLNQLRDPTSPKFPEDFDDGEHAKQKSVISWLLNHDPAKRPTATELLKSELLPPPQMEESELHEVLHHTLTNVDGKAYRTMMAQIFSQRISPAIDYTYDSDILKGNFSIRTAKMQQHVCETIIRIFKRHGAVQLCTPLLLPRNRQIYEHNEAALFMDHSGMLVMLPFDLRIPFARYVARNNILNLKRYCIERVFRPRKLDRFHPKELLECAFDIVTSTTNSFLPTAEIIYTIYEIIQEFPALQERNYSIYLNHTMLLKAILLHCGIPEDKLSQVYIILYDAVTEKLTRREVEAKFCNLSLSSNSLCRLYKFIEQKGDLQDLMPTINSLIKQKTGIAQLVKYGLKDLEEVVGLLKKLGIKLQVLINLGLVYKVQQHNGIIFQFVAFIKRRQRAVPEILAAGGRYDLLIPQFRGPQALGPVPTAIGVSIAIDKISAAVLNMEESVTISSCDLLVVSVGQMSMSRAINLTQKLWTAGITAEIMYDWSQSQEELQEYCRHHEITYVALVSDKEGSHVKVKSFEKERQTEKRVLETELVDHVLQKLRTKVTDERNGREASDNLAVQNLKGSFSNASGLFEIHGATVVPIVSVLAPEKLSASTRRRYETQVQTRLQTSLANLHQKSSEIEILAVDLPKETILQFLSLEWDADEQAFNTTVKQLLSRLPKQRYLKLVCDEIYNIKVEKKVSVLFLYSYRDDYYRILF

What is called inhibition is the change of the read-out against control, counted positive when it falls. Usually IC50 stands for the concentration needed to halve the response being measured. Lower therefore signals greater potency in that assay. With `CCN1CCN(Cc2ccc(NC(=O)c3ccc(C)c(/C=C/c4cnc5[nH]ccc5c4OC)c3)cc2C(F)(F)F)CC1`, the inhibition was 61.5% in [1]; 72.6% in assay [2]; 81.1% in assay [4]; -8.7% in assay [5]; 13.7% in assay [6]; 20.9% in assay [7]. Moreover, the inhibition in assay [8] was -9.8%; in [9], 8.5%; in [10] it was 6.9%; in [11] it was -0.9%; in [12], 10.1%. The IC50 in [3] is 51.5 nM.

Regarding `CCN1CCN(Cc2ccc(NC(=O)c3ccc(C)c(Oc4ccnc5[nH]ccc45)c3)cc2C(F)(F)F)CC1`, the inhibition is 66.8% in assay [1]; 36.5% in assay [2]; 37.6% in assay [4]; -9.9% in assay [5]; 35.1% in assay [6]; 15.4% in assay [7]. Further, the inhibition is -3.5% in assay [8]; -2.5% in assay [9]; 3.9% in assay [10]; 5.4% in [11]; 10.3% in assay [12]. Also, half-maximal inhibition in assay [3] (IC50) required 75.2 nM.

Regarding `CNc1cc(Oc2cc(C(=O)Nc3cc(-n4cnc(C)c4)cc(C(F)(F)F)c3)ccc2C)ncn1`, the inhibition in [13] is 5.5%.

Take `CNc1cc(Oc2cc(C(=O)Nc3cc(N4CCN(C)CC4)cc(C(F)(F)F)c3)ccc2C)ncn1`: the inhibition in [13] is 12.8%.
